Screening results from PubChem.
Most compounds without a hit are left out; they make up all but 7.2% or so of the library.
PostGolgi yeast: growth inhibition of a yeast mutant, post-Golgi transport screen. post-Golgi transport phenotypic cell assay. inhibition, % at 10 µM. hit rate 0.9% among 98,000;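 further: yeast cells grown in 1536-well plates; yeast grown about 18 h at 30C before absorbance read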
PLAP act: human PLAP activation. purified PLAP enzyme, luminescent substrate read-out; hits give high values. P05187. hit rate 1.2% among 96,000. AID 696. activation fold at 20 µM; in the data active means activation fold above about 2
Target sequence (P05187 whole entry, looked up): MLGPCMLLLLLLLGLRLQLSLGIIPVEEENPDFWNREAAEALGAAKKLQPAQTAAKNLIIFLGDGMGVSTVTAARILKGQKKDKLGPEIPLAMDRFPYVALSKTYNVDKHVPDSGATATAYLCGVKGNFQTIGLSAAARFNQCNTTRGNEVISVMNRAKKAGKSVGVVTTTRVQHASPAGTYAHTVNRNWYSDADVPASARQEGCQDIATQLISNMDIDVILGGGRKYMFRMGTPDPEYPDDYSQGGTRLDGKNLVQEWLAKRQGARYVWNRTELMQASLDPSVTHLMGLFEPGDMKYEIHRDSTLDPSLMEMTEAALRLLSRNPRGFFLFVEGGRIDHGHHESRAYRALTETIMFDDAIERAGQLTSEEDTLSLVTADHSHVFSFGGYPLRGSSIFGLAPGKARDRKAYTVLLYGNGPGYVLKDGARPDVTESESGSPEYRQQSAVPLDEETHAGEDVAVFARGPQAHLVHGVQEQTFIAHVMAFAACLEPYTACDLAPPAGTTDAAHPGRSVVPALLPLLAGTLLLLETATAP
Ecoli tolC: growth inhibitors of E. coli BW25113 tolC mutant | OD615 | AID 573 | hit rate 2.2% among 65,000 | growth inhibition, % at 10 µM (by protocol);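 active means growth inhibition at or above a cutoff equal to the mean over every tested compound plus 3 SD, cut at about 60% in these data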;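 further: growth measured after 20 h incubation at 37 °C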
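Test system: E. coli BW25113 ΔtolC::kan bacteria | Medium: Kanamycin-containing LB broth (50 µg/mL) | Dosing: One dose of 10 µM final | Times: 20 h incubation with compound, 37 °C | Detection: Optical density read at 615 nm | Read-out basis: Percent growth inhibition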
PostGolgi ctrl: growth of the yeast control strain, post-Golgi counter-screen | efflux-deficient yeast background strain, growth absorbance A615, 16 h | inhibition, % at 10 µM | hit rate 5% among 98,000
Ecoli WT expand: growth inhibitors of E. coli BW25113 wild type; OD600 absorbance; AID 710; growth inhibition, % at 100 µM; hit rate 0.15% among 98,000;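 active means growth inhibition above about 50% at one test dose, limit read from the data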;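 further: growth measured after 20 h incubation at 37 °C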
A number is an active result; 0 = inactive; - = no result given. Unless noted, no stated cut-off is given here; in the data, active means inhibition above about 30%; inactive means the rest.

SMILES | PostGolgi yeast | PLAP act | Ecoli tolC | PostGolgi ctrl | Ecoli WT expand
O=C(Nc1nnc(C2CC2)s1)C1Cc2ccccc2CN1S(=O)(=O)c1ccccc1F (stereo not drawn) | 0 | 0 | - | 0 | 0
Cc1onc(-c2ccccc2Cl)c1C(=O)NCCn1c(C)cc2ccccc21 | - | - | 0 | - | -
CCOc1ccccc1NC(=O)C1CCCN(S(=O)(=O)c2ccc(OC)c(C)c2)C1 (stereo not drawn) | 0 | 0 | 0 | 31 | 0
Cc1cc(C)nc(Sc2c(C)n[nH]c2C)n1 | 0 | 0 | 0 | 0 | 0
CCCC(C(=O)NC1CCCC1)N(C(=O)Cn1nnc(-c2ccc(C)o2)n1)c1ccccc1OC (stereo not drawn) | 0 | 0 | 0 | 0 | 0
O=S(=O)(NC(=NC1CCCC1)C(F)(F)F)c1ccccc1 | 0 | 0 | 0 | 0 | 0
O=C(c1ccco1)N1CCN(C(=O)N2c3ccccc3Sc3ccccc32)CC1 | 0 | 0 | 0 | 44 | 0
O=C(Nc1cccnc1)C1CC(c2ccccc2O)=NO1 (stereo not drawn) | 0 | 2 | - | 0 | 0
Cc1cc(C)n2c(SCc3ccccc3Cl)nnc2n1 | 0 | 0 | - | 38.5 | 0
CCCSc1ncc(Cl)c(C(=O)Nc2ccc(S(=O)(=O)N3CC(C)OC(C)C3)cc2)n1 (stereo not drawn) | 39 | 0 | - | 0 | 0
O=C(CCSc1nc(-c2ccco2)cc(C(F)(F)F)n1)Nc1ccc2c(c1)OCO2 | 0 | 0 | 0 | 0 | 0
CCOc1ccc(C2OC(=O)Cc3cc(OC)c(OC)cc32)cc1 (stereo not drawn) | 0 | 0 | - | 0 | 0
O=C(O)CS(=O)(=O)CC(=O)O | 0 | 0 | 0 | 0 | 0
COC(=O)c1cc2sc(Cl)cc2n1CC(=O)N1CCCc2ccccc21 | 0 | 0 | 0 | 36.1 | 0
O=S(=O)(c1ccccc1)c1nc(-c2ccco2)oc1N1CCCCCC1 | 0 | 0 | 81.9 | 41.9 | 0
Cc1ccc(Cn2c(=N)n(CC(O)COc3ccccc3)c3ccccc32)cc1 (stereo not drawn) | 0 | 0 | - | 0 | 0
Cc1ccnc(N2C(=O)c3cccc4c([N+](=O)[O-])ccc(c34)C2=O)c1 | 105.1 | 0 | - | 53.4 | 0
COc1cc(CNC2CCCC2)cc(Cl)c1OCc1ccc(F)cc1 | 0 | 0 | - | 43.9 | 0
COc1ccccc1NC(=O)CSc1nnc(-c2ccoc2C)n1CC1CCCO1 (stereo not drawn) | 0 | 0 | - | 0 | 0
Cc1cccc(C(=O)O/N=C2\CCCc3ccccc32)c1 | 0 | 0 | - | 0 | 0
COc1cc(CNC2CCCC2)cc(OC)c1OC | 0 | 0 | - | 0 | 0
O=C1c2cnc3nc(SCc4ccc(Cl)cc4)nn3c2CC2c3ccccc3CCN12 (stereo not drawn) | 0 | 0 | - | 34.8 | 0
Cc1cccc(C)c1NC(=O)CNc1ccccc1 | 0 | 0 | 0 | 37 | 0
O=C(CN1CCOCC1)Nc1ncc(Cc2ccccc2Cl)s1 | 0 | 2 | - | 0 | 0
CCOc1ccc(NC(=O)c2oc3ccccc3c2NC(=O)C(C)C)cc1 | - | - | 0 | - | -
SMILES | PostGolgi yeast | PLAP act | Ecoli tolC | PostGolgi ctrl | Ecoli WT expand
CCc1ccc2[nH]c(=O)c(CN(CCN(C)C)C(=O)Nc3ccccc3OC)cc2c1 | 0 | 0 | 0 | 0 | 0
COC(=O)c1cc2sccc2n1CC(=O)N1CCCc2ccccc21 | 0 | 0 | 0 | 0 | 0
Cn1nc(-c2ccc(OCC(=O)NCC3CCCO3)cc2)c2ccccc2c1=O (stereo not drawn) | 0 | 0 | 0 | 0 | 0
O=C(CCNS(=O)(=O)c1cccc2nonc12)NC1CCCc2ccccc21 (stereo not drawn) | 0 | 0 | 0 | 31.8 | 0
COc1ccc(OC)c(NC(=O)CN2CCC(C(=O)c3ccc(C)cc3)CC2)c1 | 0 | 0 | 0 | 34.6 | 0
COc1ccccc1-c1cc(C(=O)N/N=C/c2cccs2)c2ccccc2n1 | 0 | 0 | - | 33 | 0
O=C(CNc1ccc(C(F)(F)F)cc1[N+](=O)[O-])OCC(=O)c1ccccc1 | 0 | 0 | - | 0 | 0
CCOc1cc(C)c(C(C)C)cc1S(=O)(=O)N1CC(C)OC(C)C1 (stereo not drawn) | 0 | 0 | 68.1 | 0 | 0
O=C(c1nn(Cc2ccccc2)c(=O)c2ccccc12)N1CCN(c2ccccn2)CC1 | 0 | 0 | 0 | 0 | 0
Cc1nc(N2CCN(S(=O)(=O)c3cccc4nonc34)CC2)c2c3c(sc2n1)CCCC3 | 0 | 0 | 0 | 59 | 0
CCC1(C)Cc2c(sc3nc(NN)n(C)c(=O)c23)CO1 (stereo not drawn) | 0 | 2 | - | 0 | 0
Clc1cccc(-c2ccc(/C=N/n3cnnc3)o2)c1 | 0 | 0 | 0 | 0 | 0
CCOc1ccc(C(=O)C2CCN(CC(=O)Nc3ccccc3N3CCOCC3)CC2)cc1 | 0 | 0 | 76.4 | 0 | 0
Cc1ccc(S(=O)(=O)N2CCCC2)cc1S(=O)(=O)N1CCCC1 | 0 | 0 | 0 | 0 | 0
O=C(COc1ccc(Cl)cc1)NC1CCSC1=O (stereo not drawn) | 0 | 0 | 0 | 0 | 0
Cc1nnc(SCC(=O)Nc2nsc(-c3ccc(C(C)(C)C)cc3)n2)s1 | 0 | 0 | - | 62 | 0
COc1ccc2nc(SCC(=O)Nc3ccc4c(c3)OCCO4)[nH]c2c1 | 0 | 0 | 0 | 0 | 0
O=C(NC1CCCC1)C(c1ccco1)N(Cc1ccccc1)C(=O)c1csnn1 (stereo not drawn) | 0 | 0 | 0 | 0 | 0
O=S(=O)(Nc1cccc(-c2nc3cccnc3s2)c1)c1ccc2c(c1)OCCO2 | 30.4 | 0 | 0 | 80.4 | 0
O=c1c(-c2ccc3c(c2)OCCO3)coc2cc(O)cc(O)c12 | 0 | 0 | 0 | 0 | 0
O=C(NC1(C(=O)NC2CCCCC2)CCCCC1)c1ccccn1 | 0 | 0 | - | 32 | 0
CN(Cc1ccccc1)Cc1nc2c(c(=O)n(C)c(=O)n2C)n1CCCc1ccccc1 | 0 | 0 | 100 | 52 | 0
CC1CCCCC1NC(=O)CSc1nnnn1-c1ccccc1 (stereo not drawn) | 38 | 0 | 0 | 0 | 0
CCSc1oc(-c2ccco2)nc1S(=O)(=O)c1ccccc1 | 0 | - | 0 | 0 | 0
COc1ccc(N2CCN(CCCNS(=O)(=O)c3ccc4c(c3)oc(=O)n4C)CC2)cc1 | 0 | 0 | 0 | 32 | 0
SMILES | PostGolgi yeast | PLAP act | Ecoli tolC | PostGolgi ctrl | Ecoli WT expand
COC(=O)c1c[nH]n2c(=O)cc(CCl)nc12 | 0 | 0 | - | 0 | 0
CCCCN1C(=O)C2ON(c3ccccc3C)C(c3ccco3)C2C1=O (stereo not drawn) | 0 | 0 | 61 | 0 | 0
O=C(NC1CCN(C(=O)N2c3ccccc3Sc3ccccc32)CC1)c1ccco1 | 0 | 0 | 0 | 0 | 0
CCOc1cc(CNC2CCCC2)cc(Cl)c1OCc1ccc(F)cc1 | 0 | 0 | - | 0 | 0
Cc1cccc(-n2ncc3c(N4CCCC4)ncnc32)c1 | - | - | 0 | - | -
Cc1ccc(NS(=O)(=O)c2ccc(OCC(=O)Nc3cccc([N+](=O)[O-])c3)c(C)c2)cc1 | 0 | 0 | - | 0 | 0
Cc1noc(C)c1S(=O)(=O)N(CC(=O)N1CCCC1)c1ccc(C(C)C)cc1 | 0 | 0 | 0 | 0 | 0
COc1ccc(C(=O)CSc2nnc(-c3ccccn3)n2Cc2ccco2)cc1 | 0 | 0 | 0 | 35 | 0
COc1ccc(S(=O)(=O)N2CCCC(C(=O)Nc3ccc(OC)c(OC)c3)C2)cc1 (stereo not drawn) | 0 | 0 | 0 | 39 | 0
